Assay results from ChEMBL document CHEMBL4665669, “Novel tertiary sulfonamide derivatives containing benzimidazole moiety as potent anti-gastric cancer agents: Design, synthesis and SAR studies” (Eur J Med Chem, 2019).

target: Carbonic anhydrase 9 (Homo sapiens, UniProt Q16790); assay: Inhibition of recombinant human CA9 preincubated for 15 mins by phenol red dye based stopped flow CO2 hydration assay; conditions: not given

SMILES	IC50 [nM]
Cc1ccc(N(CC(C)F)S(=O)(=O)c2ccc([N+](=O)[O-])cc2)cc1 (configuration not stated)	4.2

system: not listed separately; assay: Inhibition of HIF in human LN229 cells transfected with HRE-luc/LacZ by dual luciferase reporter gene assay; assay type: cell-based; conditions: LN-229

SMILES	IC50 [nM]
COc1ccc(S(=O)(=O)N(Cc2ccc3c(c2)OC(C)(C)C=C3)c2ccccc2)cc1OC	590

system: MGC-803; assay: Anticancer activity against human MGC-803 cells assessed as inhibition of cell proliferation after 48 hrs by MTT assay; assay type: functional, cell-based; conditions: MGC-803, 48 h
In short: (§1)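 MTT assay with 48 h compound exposure. MTT solution was then added and incubated 4 h at 37 °C, the supernatant discarded and formazan dissolved in DMSO, with absorbance read at 490 nm. IC50 values were calculated from three independent experiments, reported as mean SD.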

SMILES	IC50 [µM]
COc1cc(N(Cc2csc3ccc(Cl)cc23)S(=O)(=O)c2ccc(C)cc2)cc(OC)c1OC	3.45
Cc1ccc(S(=O)(=O)N(Cc2nc3ccccc3[nH]2)c2ccccc2)cc1	45.2
COc1ccc(N(Cc2nc3ccccc3[nH]2)S(=O)(=O)c2ccc(C)cc2)cc1	> 50
COc1cc(N(Cc2nc3ccccc3[nH]2)C(=O)c2ccccc2)cc(OC)c1OC	> 50
COc1cc(N(Cc2cccc(C)c2)S(=O)(=O)c2ccc(C)cc2)cc(OC)c1OC	4.34
COc1ccc(C(=O)N(Cc2nc3ccccc3[nH]2)c2cc(OC)c(OC)c(OC)c2)cc1OC	22.4
COc1cc(N(Cc2nc3ccccc3[nH]2)C(=O)c2ccc(F)cc2)cc(OC)c1OC	23.6
COc1cc(N(Cc2nc3ccccc3[nH]2)S(=O)(=O)c2ccccc2Cl)cc(OC)c1OC	19.1
COc1ccc(CN(c2cc(OC)c(OC)c(OC)c2)S(=O)(=O)c2c(C)cc(C)cc2C)cc1	6.44
COc1ccc(N(Cc2nc3ccccc3[nH]2)S(=O)(=O)c2ccc(C)cc2)cc1OC	> 50
COc1cc(N(Cc2ccc(F)cc2)S(=O)(=O)c2ccc(C)cc2)cc(OC)c1OC	3.75
COc1cc(N(Cc2nc3ccccc3[nH]2)S(=O)(=O)c2ccc(C(C)(C)C)cc2)cc(OC)c1OC	24.1
COc1ccc(S(=O)(=O)N(Cc2nc3ccccc3[nH]2)c2cc(OC)c(OC)c(OC)c2)cc1OC	22.5
COc1cc(N(Cc2nc3ccccc3[nH]2)S(=O)(=O)c2ccc(F)cc2)cc(OC)c1OC	5.68
COc1ccc(CN(c2cc(OC)c(OC)c(OC)c2)S(=O)(=O)c2ccc(C(C)(C)C)cc2)cc1	10.3
COc1cc(N(Cc2ccccc2)S(=O)(=O)c2ccc(C)cc2)cc(OC)c1OC	3.57
Cc1ccc(S(=O)(=O)N(Cc2nc3ccccc3[nH]2)c2ccc(F)cc2)cc1	34.6
COc1cc(N(Cc2ccc(Cl)cc2)S(=O)(=O)c2ccc(C)cc2)cc(OC)c1OC	1.72
COc1cc(N(Cc2nc3ccccc3[nH]2)C(=O)c2ccc(C(C)(C)C)cc2)cc(OC)c1OC	> 50
COc1ccc(CN(c2cc(OC)c(OC)c(OC)c2)S(=O)(=O)c2ccc(C)cc2)cc1	4.34
COc1cc(N(Cc2nc3ccccc3[nH]2)C(=O)c2ccc(C)cc2)cc(OC)c1OC	30.5
COc1cc(N(Cc2nc3ccccc3[nH]2)C(=O)c2cccc(Cl)c2)cc(OC)c1OC	> 50
COc1ccc(CN(c2cc(OC)c(OC)c(OC)c2)S(=O)(=O)c2ccccc2)cc1	> 50
COc1ccc(CN(c2cc(OC)c(OC)c(OC)c2)S(=O)(=O)c2ccc(OC)c(OC)c2)cc1	8.31
COc1cc(N(Cc2nc3ccccc3[nH]2)C(=O)c2ccc(Br)cc2)cc(OC)c1OC	14.6
COc1cc(N(Cc2nc3ccccc3[nH]2)S(=O)(=O)c2ccccc2)cc(OC)c1OC	12.4
COc1cc(N(Cc2nc3ccccc3[nH]2)S(=O)(=O)c2ccc(Br)cc2)cc(OC)c1OC	2.19
Cc1ccc(S(=O)(=O)N(Cc2nc3ccccc3[nH]2)c2ccc(Cl)cc2)cc1	24.8
COc1cc(N(Cc2ccc(Br)cc2)S(=O)(=O)c2ccc(C)cc2)cc(OC)c1OC	1.61
Cc1ccc(N(Cc2nc3ccccc3[nH]2)S(=O)(=O)c2ccc(C)cc2)cc1	41.2

system: PC-3; assay: Anticancer activity against human PC-3 cells assessed as inhibition of cell proliferation after 48 hrs by MTT assay; assay type: functional, cell-based; conditions: PC-3, 48 h; in short: as §1

SMILES	IC50 [µM]
COc1cc(N(Cc2csc3ccc(Cl)cc23)S(=O)(=O)c2ccc(C)cc2)cc(OC)c1OC	15.2
Cc1ccc(S(=O)(=O)N(Cc2nc3ccccc3[nH]2)c2ccccc2)cc1	> 50
COc1ccc(N(Cc2nc3ccccc3[nH]2)S(=O)(=O)c2ccc(C)cc2)cc1	> 50
COc1cc(N(Cc2nc3ccccc3[nH]2)C(=O)c2ccccc2)cc(OC)c1OC	> 50
COc1cc(N(Cc2cccc(C)c2)S(=O)(=O)c2ccc(C)cc2)cc(OC)c1OC	8.58
COc1ccc(C(=O)N(Cc2nc3ccccc3[nH]2)c2cc(OC)c(OC)c(OC)c2)cc1OC	34.9
COc1cc(N(Cc2nc3ccccc3[nH]2)C(=O)c2ccc(F)cc2)cc(OC)c1OC	21.9
COc1cc(N(Cc2nc3ccccc3[nH]2)S(=O)(=O)c2ccccc2Cl)cc(OC)c1OC	34.5
COc1ccc(CN(c2cc(OC)c(OC)c(OC)c2)S(=O)(=O)c2c(C)cc(C)cc2C)cc1	14.8
COc1ccc(N(Cc2nc3ccccc3[nH]2)S(=O)(=O)c2ccc(C)cc2)cc1OC	> 50
COc1cc(N(Cc2ccc(F)cc2)S(=O)(=O)c2ccc(C)cc2)cc(OC)c1OC	20.7
COc1cc(N(Cc2nc3ccccc3[nH]2)S(=O)(=O)c2ccc(C(C)(C)C)cc2)cc(OC)c1OC	29.8
COc1ccc(S(=O)(=O)N(Cc2nc3ccccc3[nH]2)c2cc(OC)c(OC)c(OC)c2)cc1OC	30.4
COc1cc(N(Cc2nc3ccccc3[nH]2)S(=O)(=O)c2ccc(F)cc2)cc(OC)c1OC	7.99
COc1ccc(CN(c2cc(OC)c(OC)c(OC)c2)S(=O)(=O)c2ccc(C(C)(C)C)cc2)cc1	28.6
COc1cc(N(Cc2ccccc2)S(=O)(=O)c2ccc(C)cc2)cc(OC)c1OC	7.81

SMILES	IC50 [µM]
O=c1[nH]cc(F)c(=O)[nH]1 [FLUOROURACIL]	18.4
Cc1ccc(S(=O)(=O)N(Cc2nc3ccccc3[nH]2)c2ccc(F)cc2)cc1	45
COc1cc(N(Cc2ccc(Cl)cc2)S(=O)(=O)c2ccc(C)cc2)cc(OC)c1OC	14.6
COc1cc(N(Cc2nc3ccccc3[nH]2)C(=O)c2ccc(C(C)(C)C)cc2)cc(OC)c1OC	46
COc1ccc(CN(c2cc(OC)c(OC)c(OC)c2)S(=O)(=O)c2ccc(C)cc2)cc1	8.22
COc1cc(N(Cc2nc3ccccc3[nH]2)C(=O)c2ccc(C)cc2)cc(OC)c1OC	42
COc1cc(N(Cc2nc3ccccc3[nH]2)C(=O)c2cccc(Cl)c2)cc(OC)c1OC	> 50
COc1ccc(CN(c2cc(OC)c(OC)c(OC)c2)S(=O)(=O)c2ccccc2)cc1	> 50
COc1ccc(CN(c2cc(OC)c(OC)c(OC)c2)S(=O)(=O)c2ccc(OC)c(OC)c2)cc1	20.1
COc1cc(N(Cc2nc3ccccc3[nH]2)C(=O)c2ccc(Br)cc2)cc(OC)c1OC	19.9
COc1cc(N(Cc2nc3ccccc3[nH]2)S(=O)(=O)c2ccccc2)cc(OC)c1OC	25.5
COc1cc(N(Cc2nc3ccccc3[nH]2)S(=O)(=O)c2ccc(Br)cc2)cc(OC)c1OC	6.89
Cc1ccc(S(=O)(=O)N(Cc2nc3ccccc3[nH]2)c2ccc(Cl)cc2)cc1	42.2
COc1cc(N(Cc2ccc(Br)cc2)S(=O)(=O)c2ccc(C)cc2)cc(OC)c1OC	4.68
Cc1ccc(N(Cc2nc3ccccc3[nH]2)S(=O)(=O)c2ccc(C)cc2)cc1	48.9

system: MCF7; assay: Anticancer activity against human MCF7 cells assessed as inhibition of cell proliferation after 48 hrs by MTT assay; assay type: functional, cell-based; conditions: MCF7, 48 h; in short: as §1

SMILES	IC50 [µM]
COc1cc(N(Cc2csc3ccc(Cl)cc23)S(=O)(=O)c2ccc(C)cc2)cc(OC)c1OC	8.95
Cc1ccc(S(=O)(=O)N(Cc2nc3ccccc3[nH]2)c2ccccc2)cc1	49.7
COc1ccc(N(Cc2nc3ccccc3[nH]2)S(=O)(=O)c2ccc(C)cc2)cc1	> 50
COc1cc(N(Cc2nc3ccccc3[nH]2)C(=O)c2ccccc2)cc(OC)c1OC	> 50
COc1cc(N(Cc2cccc(C)c2)S(=O)(=O)c2ccc(C)cc2)cc(OC)c1OC	14.3
COc1ccc(C(=O)N(Cc2nc3ccccc3[nH]2)c2cc(OC)c(OC)c(OC)c2)cc1OC	> 50
COc1cc(N(Cc2nc3ccccc3[nH]2)C(=O)c2ccc(F)cc2)cc(OC)c1OC	45.2
COc1cc(N(Cc2nc3ccccc3[nH]2)S(=O)(=O)c2ccccc2Cl)cc(OC)c1OC	38.1
COc1ccc(CN(c2cc(OC)c(OC)c(OC)c2)S(=O)(=O)c2c(C)cc(C)cc2C)cc1	18.7
COc1ccc(N(Cc2nc3ccccc3[nH]2)S(=O)(=O)c2ccc(C)cc2)cc1OC	> 50
COc1cc(N(Cc2ccc(F)cc2)S(=O)(=O)c2ccc(C)cc2)cc(OC)c1OC	19.2
COc1cc(N(Cc2nc3ccccc3[nH]2)S(=O)(=O)c2ccc(C(C)(C)C)cc2)cc(OC)c1OC	33.6
COc1ccc(S(=O)(=O)N(Cc2nc3ccccc3[nH]2)c2cc(OC)c(OC)c(OC)c2)cc1OC	47.7
COc1cc(N(Cc2nc3ccccc3[nH]2)S(=O)(=O)c2ccc(F)cc2)cc(OC)c1OC	9.38
COc1ccc(CN(c2cc(OC)c(OC)c(OC)c2)S(=O)(=O)c2ccc(C(C)(C)C)cc2)cc1	32.7
COc1cc(N(Cc2ccccc2)S(=O)(=O)c2ccc(C)cc2)cc(OC)c1OC	10.2

SMILES	IC50 [µM]
O=c1[nH]cc(F)c(=O)[nH]1 [FLUOROURACIL]	17.1
Cc1ccc(S(=O)(=O)N(Cc2nc3ccccc3[nH]2)c2ccc(F)cc2)cc1	> 50
COc1cc(N(Cc2ccc(Cl)cc2)S(=O)(=O)c2ccc(C)cc2)cc(OC)c1OC	18.6
COc1cc(N(Cc2nc3ccccc3[nH]2)C(=O)c2ccc(C(C)(C)C)cc2)cc(OC)c1OC	48.8
COc1ccc(CN(c2cc(OC)c(OC)c(OC)c2)S(=O)(=O)c2ccc(C)cc2)cc1	10.1
COc1cc(N(Cc2nc3ccccc3[nH]2)C(=O)c2ccc(C)cc2)cc(OC)c1OC	49.2
COc1cc(N(Cc2nc3ccccc3[nH]2)C(=O)c2cccc(Cl)c2)cc(OC)c1OC	34.9
COc1ccc(CN(c2cc(OC)c(OC)c(OC)c2)S(=O)(=O)c2ccccc2)cc1	> 50
COc1ccc(CN(c2cc(OC)c(OC)c(OC)c2)S(=O)(=O)c2ccc(OC)c(OC)c2)cc1	22.7
COc1cc(N(Cc2nc3ccccc3[nH]2)C(=O)c2ccc(Br)cc2)cc(OC)c1OC	> 50
COc1cc(N(Cc2nc3ccccc3[nH]2)S(=O)(=O)c2ccccc2)cc(OC)c1OC	27.3
COc1cc(N(Cc2nc3ccccc3[nH]2)S(=O)(=O)c2ccc(Br)cc2)cc(OC)c1OC	7.74
Cc1ccc(S(=O)(=O)N(Cc2nc3ccccc3[nH]2)c2ccc(Cl)cc2)cc1	38.3
COc1cc(N(Cc2ccc(Br)cc2)S(=O)(=O)c2ccc(C)cc2)cc(OC)c1OC	10.9
Cc1ccc(N(Cc2nc3ccccc3[nH]2)S(=O)(=O)c2ccc(C)cc2)cc1	> 50

system: HGC-27; assay: Anticancer activity against human HGC-27 cells assessed as inhibition of cell proliferation after 48 hrs by MTT assay; assay type: functional, cell-based; conditions: HGC-27, 48 h; in short: as §1

SMILES	IC50 [µM]
O=c1[nH]cc(F)c(=O)[nH]1 [FLUOROURACIL]	4.28

system: SGC-7901; assay: Anticancer activity against human SGC-7901 cells assessed as inhibition of cell proliferation after 48 hrs by MTT assay; assay type: functional, cell-based; conditions: SGC-7901, 48 h; in short: as §1

SMILES	IC50 [µM]
O=c1[nH]cc(F)c(=O)[nH]1 [FLUOROURACIL]	5.54

system: GES1; assay: Cytotoxicity against human GES1 cells assessed as inhibition of cell proliferation after 48 hrs by MTT assay; assay type: cell-based; conditions: GES1, 48 h
In short: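 Normal gastric epithelial GES-1 cells were exposed to compound for 48 h. MTT was then added for 4 h at 37 °C. Formazan was dissolved in DMSO after the supernatant was removed, and absorbance was read at 490 nm. IC50 was computed from three independent experiments, given as mean SD.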

SMILES	IC50 [µM]
O=c1[nH]cc(F)c(=O)[nH]1 [FLUOROURACIL]	10.2
